# ChEMBL document CHEMBL1124403, “Studies on semirigid tricyclic analogues of the nigrostriatal toxin 1-methyl-4-phenyl-1,2,3,6-tetrahydropyridine” (J Med Chem, 1989)
# Experiments:
# [1] = target: T1, Dopamine receptor (Mus musculus) (UniProt P51436+Q8BLD9+Q61616+P61168+P30728); experiment: Black mice were injected intraperitoneally with 100 uMol of test compound and Striatal levels of dopamine in mice measured after 1 week; format: functional
# Outline: (§1)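 Male C-57 black mice, 8–10 weeks old, 25–30 g, six per data point. Dosed ip at 100 μmol/kg in 50 μL normal saline every hour for 4 h; controls received saline only. Times counted from the last injection. Striata dissected and stored at −80 °C. Dopamine measured by HPLC with electrochemical detection after alumina extraction, with DHBA as internal standard; reported as ng/mg tissue.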
# [2] = target: T1, Dopamine receptor (Mus musculus); experiment: (§2) Black mice were injected intraperitoneally with 100 uMol /kg of test compound and Striatal levels of dopamine in mice measured after 4 hours; format: functional; outline: as §1
# [3] = target: T2, Amine oxidase [flavin-containing] B (Bos taurus, UniProt P56560); experiment: Rate of oxidation against monoamine oxidase-B (MAO-B)
# T2 sequence (P56560 whole entry): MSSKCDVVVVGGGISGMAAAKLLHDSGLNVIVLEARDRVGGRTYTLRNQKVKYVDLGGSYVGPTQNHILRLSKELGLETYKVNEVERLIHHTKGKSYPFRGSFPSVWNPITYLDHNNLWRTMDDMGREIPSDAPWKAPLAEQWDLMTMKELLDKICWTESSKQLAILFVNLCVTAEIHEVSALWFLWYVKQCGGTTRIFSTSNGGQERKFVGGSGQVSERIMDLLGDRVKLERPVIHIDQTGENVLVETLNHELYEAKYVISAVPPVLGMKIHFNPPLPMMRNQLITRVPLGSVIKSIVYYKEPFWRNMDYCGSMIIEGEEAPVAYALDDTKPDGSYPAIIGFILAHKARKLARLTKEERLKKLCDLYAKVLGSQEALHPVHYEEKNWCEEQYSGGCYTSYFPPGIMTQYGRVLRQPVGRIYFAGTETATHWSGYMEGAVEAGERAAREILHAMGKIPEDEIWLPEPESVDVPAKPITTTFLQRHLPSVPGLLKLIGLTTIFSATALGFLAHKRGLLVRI
# Outline: (§3)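 Beef liver mitochondrial MAO-B, purified, 0.1 unit in 50 mM sodium phosphate pH 7.2 with 0.2% reduced Triton X-100. Substrate at 3 mM (3.0 mM). Initial rate of dihydropyridinium product formation read spectrophotometrically at its λmax (345 nm for MPDP⁺, 360 nm for the tricyclic products), in nmol min⁻¹ mL⁻¹. Controls held 10⁻⁶ M pargyline.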
# [4] = target: T1, Dopamine receptor (Mus musculus); experiment: (§4) Black mice were injected intraperitoneally with 100 uMol of test compound and Striatal levels of Dopamine in mice measured after 1 month; format: functional; outline: as §1
# [5] = target: T1, Dopamine receptor (Mus musculus); experiment: Black mice were injected intraperitoneally with 100 uMol of test compound and Striatal levels of dopamine in mice measured after 24 hours; format: functional; outline: as §1
# [6] = target: T2, Amine oxidase [flavin-containing] B; experiment: Rate of oxidation against monoamine oxidase B; outline: as §3
# [7] = target: T2, Amine oxidase [flavin-containing] B; experiment: Binding affinity against Monoamine oxidase B
# Outline: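 Beef liver mitochondrial MAO-B, purified and cleared of heme protein by sucrose-gradient centrifugation; 0.02 unit enzyme in 50 mM sodium phosphate pH 7.2 with 0.2% (w/v) reduced Triton X-100. Inhibitor at 0–500 μM or 0–100 μM against benzylamine 0.17–3.3 mM. Oxidation followed at 250 nm as initial rates. Lineweaver–Burk plots; Ki taken from secondary replots of slope vs inhibitor concentration.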
# [8] = system: Mus musculus; experiment: Black mice were injected intraperitoneally with 100 uMol of test compound and Striatal levels of Dopamine in mice measured after 1 week; format: functional; outline: as §1
# [9] = system: Mus musculus; experiment: as §4; format: functional; outline: as §1
# [10] = system: Mus musculus; experiment: Black mice were injected intraperitoneally with 100 uMol of test compound and Striatal levels of Dopamine in mice measured after 24 hours; format: functional; outline: as §1
# [11] = system: Mus musculus; experiment: as §2; format: functional; outline: as §1
Compound,Dopamine level [1] [ng/mg],Dopamine level [2] [ng/mg],Rate of oxidation [3] [nM min-1 ml-1],Dopamine level [4] [ng/mg],Dopamine level [5] [ng/mg],Rate of oxidation [6] [nM min-1 ml-1],Ki [7] [µM],Dopamine level [8] [ng/mg],Dopamine level [9] [ng/mg],Dopamine level [10] [ng/mg],Dopamine level [11] [ng/mg]
CN1CC=C(c2ccccc2)CC1,2.7,4.8,25.87,5,6.5,,,,,,
CN1CCc2c([nH]c3ccccc23)C1,,,,,,0.1,400,,,,
CN1CCC2=C(Cc3ccccc32)C1,,,,,,0.21,75,18.2,21.9,24.5,6.5
CN1CCC2C(=Cc3ccccc32)C1 (centres undefined),,,,,,0,65,16.4,19.2,30.3,4.3
